Active and inactive are the calls of the source. The rule behind the calls is not given here.
Key:
[1] = target: T1, Proton-coupled folate transporter (Homo sapiens) (UniProt Q96NT5); assay: Inhibition of [3H]MTX uptake at human PCFT expressed in Chinese hamster R2/PCFT4 cells at 1 uM and pH 5.5 measured after 5 mins; format: cell-based
T1 sequence (whole entry): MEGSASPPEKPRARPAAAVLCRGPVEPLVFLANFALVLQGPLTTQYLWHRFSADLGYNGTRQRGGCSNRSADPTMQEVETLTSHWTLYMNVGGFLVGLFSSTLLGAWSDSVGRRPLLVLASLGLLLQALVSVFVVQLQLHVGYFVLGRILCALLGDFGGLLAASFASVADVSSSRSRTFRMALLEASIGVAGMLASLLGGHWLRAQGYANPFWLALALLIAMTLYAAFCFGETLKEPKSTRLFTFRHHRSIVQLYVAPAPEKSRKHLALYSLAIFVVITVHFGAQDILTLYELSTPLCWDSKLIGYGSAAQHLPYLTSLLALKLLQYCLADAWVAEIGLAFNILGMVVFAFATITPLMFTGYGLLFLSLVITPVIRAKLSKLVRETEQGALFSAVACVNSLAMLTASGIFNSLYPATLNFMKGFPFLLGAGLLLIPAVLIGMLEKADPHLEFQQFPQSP

IGROV-1 [2] = assay: Antitumor activity against human IGROV1 cells xenografted into folate-deficient diet fed SCID mouse assessed as tumor growth at 150 mg/kg, iv administered […] post 2 days of tumor implantation measured on day 20 relative to control; format: functional
In short: (§1)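 Female NCR SCID mice (11 weeks old, ~20 g) are fed a folate-deficient diet from 14 days before implant. IGROV1 fragments (30–60 mg) are trocar-implanted subcutaneously in both flanks, and mice are randomised at 5/group. Tail-vein dosing starts on day 2: 28 mg/kg/inj Q3dx5, or 96 or 150 mg/kg/inj Q3dx4. Vehicle is 5% ethanol, 1% Tween-80, 0.5% NaHCO3 in water at pH 6.5. Caliper tumor mass is (a×b²)/2, T/C is taken when controls reach 700–1200 mg, and weights are recorded daily.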

[3] = Toxicity in folate-deficient diet fed SCID mouse xenografted with human IGROV1 cells assessed as body weight loss at 28 mg/kg, iv administered […] post 2 days of tumor implantation measured after 48 hrs of last dosage; format: organism-based; conditions: in vivo; in short: as §1
[4] = target: T2, Trifunctional purine biosynthetic protein adenosine-3 (Homo sapiens, UniProt P22102); assay: Inhibition of GARFTase in human KB cells expressing RFC/FR-alpha/PCFT assessed as decrease in incorporation of [14C(U)]-glycine into [14C]formyl GAR incubated for 1 hr followed by addition of [14C(U)]-glycine measured after 16 hrs in presence of azaserine; format: cell-based
T2 sequence (P22102 whole entry): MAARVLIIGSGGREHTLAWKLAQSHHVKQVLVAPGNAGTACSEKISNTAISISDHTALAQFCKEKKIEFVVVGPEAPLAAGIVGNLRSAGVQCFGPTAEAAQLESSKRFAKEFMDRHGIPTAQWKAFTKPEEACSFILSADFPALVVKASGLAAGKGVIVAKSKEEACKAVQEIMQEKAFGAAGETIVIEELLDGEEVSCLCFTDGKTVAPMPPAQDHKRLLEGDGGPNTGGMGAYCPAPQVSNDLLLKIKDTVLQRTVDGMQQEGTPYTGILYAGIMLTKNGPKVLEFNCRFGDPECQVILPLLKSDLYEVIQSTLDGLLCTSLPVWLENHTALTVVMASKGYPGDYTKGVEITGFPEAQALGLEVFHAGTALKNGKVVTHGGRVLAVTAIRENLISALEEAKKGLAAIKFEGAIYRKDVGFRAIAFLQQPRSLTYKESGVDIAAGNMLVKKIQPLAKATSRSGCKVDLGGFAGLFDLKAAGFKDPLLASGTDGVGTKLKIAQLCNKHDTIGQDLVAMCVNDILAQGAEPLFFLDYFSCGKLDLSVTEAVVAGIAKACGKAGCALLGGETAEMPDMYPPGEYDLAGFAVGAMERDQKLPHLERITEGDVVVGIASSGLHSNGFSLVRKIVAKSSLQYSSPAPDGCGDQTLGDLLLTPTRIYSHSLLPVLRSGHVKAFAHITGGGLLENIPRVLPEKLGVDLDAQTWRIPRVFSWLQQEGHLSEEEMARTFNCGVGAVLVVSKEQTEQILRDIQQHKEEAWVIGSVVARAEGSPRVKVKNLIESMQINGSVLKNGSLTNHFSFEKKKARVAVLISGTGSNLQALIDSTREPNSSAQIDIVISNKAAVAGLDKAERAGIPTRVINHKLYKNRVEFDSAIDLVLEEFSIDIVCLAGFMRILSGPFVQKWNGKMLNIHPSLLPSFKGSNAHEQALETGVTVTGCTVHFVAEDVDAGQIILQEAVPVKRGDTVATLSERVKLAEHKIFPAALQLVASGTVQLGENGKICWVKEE

IGROV-1 [5] = assay: Antiproliferative activity against human IGROV1 cells expressing human FR-alpha/PCFT assessed as reduction in cell viability measured after 96 hrs in presence of folic acid by Cell-Titer Blue fluorescence analysis; format: functional, cell-based; conditions: IGROV-1, 96 h
IGROV-1 [6] = assay: Antitumor activity against human IGROV1 cells xenografted into folate-deficient diet fed SCID mouse assessed as tumor growth delay at 150 mg/kg, iv administered […] post 2 days of tumor implantation; format: functional
In short: (§2)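 Female NCR SCID mice, 11 weeks, ~20 g, on folate-deficient or standard diet from 14 days pre-implant; bilateral s.c. IGROV1 fragments (30–60 mg); 5 mice/group; tail-vein dosing from day 2 (Q3d schedules) in 5% ethanol, 1% Tween-80, 0.5% NaHCO3, water, pH 6.5; caliper mass (a×b²)/2; T/C and T−C delay.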

[7] = Toxicity in standard diet fed SCID mouse xenografted with human IGROV1 cells assessed as body weight loss at 96 and 150 mg/kg, iv administered qd for 4 times post 2 days of tumor implantation measured during compound treatment; format: organism-based; conditions: in vivo, 48 h
KB = assay: Antiproliferative activity against human KB cells expressing human RFC/FR-alpha/PCFT assessed as reduction in cell viability measured after 96 hrs in presence of folic acid by Cell-Titer Blue fluorescence analysis; format: functional, cell-based
IGROV-1 [8] = assay: Antitumor activity against human IGROV1 cells xenografted into standard diet fed SCID mouse assessed as tumor growth at 28 mg/kg, iv administered […] post 2 days of tumor implantation measured on day 20 relative to control; format: functional; in short: as §2
[9] = Cytotoxicity in PCFT-null Chinese hamster R2 cells assessed as reduction in cell viability measured after 96 hrs by Cell-Titer Blue fluorescence analysis; format: cell-based; conditions: Cricetulus griseus, R2, 96 h
[10] = target: Bifunctional purine biosynthesis protein ATIC (Homo sapiens) (UniProt P31939); assay: Inhibition of AICARFTase in human KB cells expressing RFC/FR-alpha/PCFT assessed as cell growth inhibition measured after 96 hrs in presence of 320 uM AICA by Cell-Titer Blue fluorescence analysis; format: cell-based
[11] = target: Folate receptor beta (Homo sapiens) (UniProt P14207); assay: Displacement of [3H]folic acid from human FR-beta receptor expressed in Chinese hamster D4 cells measured after 15 mins relative to folic acid; format: cell-based
[12] = target: T1, Proton-coupled folate transporter (Homo sapiens); assay: Inhibition of [3H]MTX uptake at human PCFT expressed in Chinese hamster R2/PCFT4 cells at 10 uM and pH 5.5 measured after 5 mins; format: cell-based

Chain of Folate receptor beta (Homo sapiens) (P14207 17-230 limits assumed): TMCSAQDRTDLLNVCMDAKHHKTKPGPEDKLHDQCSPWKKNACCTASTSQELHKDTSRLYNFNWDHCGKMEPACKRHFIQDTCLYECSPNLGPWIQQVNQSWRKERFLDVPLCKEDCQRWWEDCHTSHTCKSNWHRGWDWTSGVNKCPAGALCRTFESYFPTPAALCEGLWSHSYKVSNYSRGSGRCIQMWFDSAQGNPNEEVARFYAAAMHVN
Chain of Bifunctional purine biosynthesis protein ATIC (Homo sapiens) (P31939 whole entry, looked up): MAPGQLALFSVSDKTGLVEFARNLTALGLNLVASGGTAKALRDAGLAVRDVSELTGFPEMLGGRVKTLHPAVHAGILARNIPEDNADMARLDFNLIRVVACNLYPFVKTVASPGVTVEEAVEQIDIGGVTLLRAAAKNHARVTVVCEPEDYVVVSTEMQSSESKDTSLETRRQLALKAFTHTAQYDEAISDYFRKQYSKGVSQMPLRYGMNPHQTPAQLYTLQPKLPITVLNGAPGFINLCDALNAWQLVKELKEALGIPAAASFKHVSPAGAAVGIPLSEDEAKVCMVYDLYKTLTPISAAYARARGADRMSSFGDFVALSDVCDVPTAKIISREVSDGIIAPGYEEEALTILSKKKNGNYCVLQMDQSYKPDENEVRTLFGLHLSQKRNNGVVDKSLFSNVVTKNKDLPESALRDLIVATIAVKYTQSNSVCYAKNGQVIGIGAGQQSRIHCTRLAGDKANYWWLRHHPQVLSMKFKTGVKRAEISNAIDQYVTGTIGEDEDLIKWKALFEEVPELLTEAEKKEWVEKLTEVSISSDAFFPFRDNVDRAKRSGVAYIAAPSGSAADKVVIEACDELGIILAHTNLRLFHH

SMILES: Nc1nc2[nH]c(CCNc3ccc(C(=O)N[C@@H](CCC(=O)O)C(=O)O)cc3)cc2c(=O)[nH]1
- inhibition [1]: 30 to 60%
- T/C (IGROV-1 [2]): 12%
- Activity [3]: Non-Toxic
- IC50 [4]: 2.64 nM
- IC50 (IGROV-1 [5]): 872 nM
- Time (IGROV-1 [6]): 15 days
- Activity [7]: Non-Toxic
- IC50 (KB): 666 nM
- T/C (IGROV-1 [8]): 68%
- IC50 [9]: > 1000 nM
- inhibition [10]: Active
- inhibition [11]: 60 to 110%
- inhibition [12]: 80 to 90%
